Measurements: ChEMBL document CHEMBL3804806, “Synthesis of (Z)-1-(1,3-diphenyl-1H-pyrazol-4-yl)-3-(phenylamino)prop-2-en-1-one derivatives as potential anticancer and apoptosis inducing agents” (Eur J Med Chem, 2016)
Calls of active or inactive are those of the source. The calls are words filed in the database; no cut-off is given here.

Experiments:
HaCaT = assay: Antiproliferative activity against human HaCaT cells after 48 hrs by MTT assay; format: cell-based
Procedure, shortened: (§1)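 Cells seeded at 3,000-5,000/well by doubling time and grown 24 h (37 °C, 5% CO2). HT-29/U87MG kept in DMEM + 10% FBS; A549/PC-3/HaCaT in RPMI-1640 + 10% FBS. Compounds for 48 h, then MTT 4 h, formazan dissolved in DMSO, A570 minus A630. % inhibition vs DMSO-treated cells; IC50 by probit. Three independent experiments in quadruplicate; mean ± SD.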

[1] = Antiproliferative activity against human PC3 cells after 48 hrs by MTT assay; format: functional, cell-based; conditions: PC-3, 48 h; procedure, shortened: as §1
[2] = Antiproliferative activity against human U87MG cells after 48 hrs by MTT assay; format: functional, cell-based, U-87MG ATCC; conditions: U-87 MG; procedure, shortened: as §1
HT-29 = assay: Antiproliferative activity against human HT-29 cells after 48 hrs by MTT assay; format: functional, cell-based; conditions: HT-29, 48 h; procedure, shortened: as §1
A549 [3] = assay: Antiproliferative activity against human A549 cells after 48 hrs by MTT assay; format: functional, cell-based; conditions: A549, 48 h; procedure, shortened: as §1
A549 [4] = assay: Anti-migratory activity in human A549 cells assessed as disruption of actin fibre assembly after 12 hrs by rhodamine phalloidin/Hoechst 33242 staining based confocal microscopic analysis; format: functional, cell-based
Procedure, shortened: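 A549 cells (1x10⁶/well) grown on coverslips 24 h, then exposed to compounds 12 h. Washed, fixed in 4% paraformaldehyde in PBS, stained with rhodamine-phalloidin (F-actin) and Hoechst 33242 (nuclei), mounted in anti-fade. Examined by confocal microscopy, 20X objective.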

A549 [5] = assay: Induction of apoptosis in human A549 cells assessed as chromatin condensation at antiproliferative IC50 after 24 hrs by Hoechst 33242 staining based confocal microscopic analysis; format: functional, cell-based
Procedure, shortened: (§2)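 A549 cells (1x10⁶/well) on coverslips exposed 24 h at IC50, then fixed in 4% paraformaldehyde 10 min at 4 °C. Stained with Hoechst 33242 (5 μg/mL) 20 min at room temp. Nuclear morphology examined by confocal microscopy, excitation 350/emission 460 nm, 20X.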

A549 [6] = assay: Cell cycle arrest in human A549 cells assessed as accumulation at G2/M phase at antiproliferative IC50 after 24 hrs by propidium iodide staining based flow cytometry (reference value: 27.2%); format: functional
A549 [7] = assay: Induction of apoptosis in human A549 cells assessed as intracellular ROS level at antiproliferative IC50 after 24 hrs by DCFDA staining based fluorescence microscopic analysis relative to control; format: functional
[8] = Selectivity ratio of IC50 for human HaCaT cells to IC50 for human A549 cells; format: ADME, cell-based; conditions: HaCaT cells versus A549 cells, read-out: Ratio IC50
Procedure, shortened: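 Ratio built from MTT IC50s: 48 h exposure, absorbance 570 minus 630 nm, inhibition relative to DMSO vehicle, probit-fitted IC50 for HaCaT keratinocytes and A549 cells. Three independent experiments, quadruplicate wells.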

A549 [9] = assay: Induction of apoptosis in human A549 cells assessed as nuclear fragmentation at antiproliferative IC50 after 24 hrs by Hoechst 33242 staining based confocal microscopic analysis; format: functional, cell-based; procedure, shortened: as §2
A549 [10] = assay: Anti-migratory activity in human A549 cells at antiproliferative IC50 after 24 to 48 hrs by wound healing assay; format: functional, cell-based
A549 [11] = assay: Induction of apoptosis in human A549 cells assessed as loss in mitochondrial membrane potential at antiproliferative IC50 after 24 hrs by rhodamine 123 staining based spectrofluorometry relative to control; format: functional
Procedure, shortened: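 A549 cells plated at 5×10^5 cells/mL, adhered overnight, then 24 h at IC50. Harvested and incubated with rhodamine-123 (10 µg/mL) in PBS 30 min at room temp, washed. Fluorescence read by spectrofluorometer, ex 480/em 530 nm, vs untreated cells. Mean ± SD of three independent experiments, each in triplicate.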

SMILES | IC50 (HaCaT) [µM] | IC50 [1] [µM] | IC50 [2] [µM] | IC50 (HT-29) [µM] | IC50 (A549 [3]) [µM] | Activity (A549 [4]) | Activity (A549 [5]) | Activity (A549 [6]) [%] | fold change (FC) (A549 [7]) | selectivity ratio [8] | Activity (A549 [9]) | Activity (A549 [10]) | Activity (A549 [11]) [%]
COc1cc(-c2nn(-c3ccccc3)cc2C(=O)/C=C\Nc2ccc(Cl)cc2)cc(OC)c1OC | 30.2 | 11.2 | 3.21 | 7.68 | 8.67 |  |  |  |  |  |  |  | 
COc1cc(-c2nn(-c3ccccc3)cc2C(=O)/C=C\Nc2ccc(O)cc2)cc(OC)c1OC | 17.6 | 4.6 | 1.8 | 2.5 | 3.16 |  |  |  |  |  |  |  | 
O=C(/C=C\Nc1ccc(C(F)(F)F)cc1)c1cn(-c2ccccc2)nc1-c1ccccc1 | > 50 | > 50 | > 50 | > 50 | > 50 |  |  |  |  |  |  |  | 
COc1ccc(N/C=C\C(=O)c2cn(-c3ccccc3)nc2-c2cc(OC)c(OC)c(OC)c2)cc1 | > 50 | 9.6 | 12.8 | 5.78 | 4.78 |  |  |  |  |  |  |  | 
COc1ccc(-c2nn(-c3ccccc3)cc2C(=O)/C=C\Nc2ccc(O)cc2)cc1 | 34.6 | 1.98 | 3.73 | 2.46 | 2.77 | Active | Active | 43.1 | 2.1 | 10 | Active | Active | 43.5
COc1ccc(N/C=C\C(=O)c2cn(-c3ccccc3)nc2-c2ccccc2)cc1 | > 50 | 6.4 | > 50 | 1.56 | 3.25 |  |  |  |  |  |  |  | 
COc1ccc(-c2nn(-c3ccccc3)cc2C(=O)/C=C\Nc2ccc(C(F)(F)F)cc2)cc1 | > 50 | > 50 | > 50 | 9.87 | > 50 |  |  |  |  |  |  |  | 
COc1ccc(N/C=C\C(=O)c2cn(-c3ccccc3)nc2-c2ccc(OC)cc2)cc1 | > 50 | 13.4 | > 50 | 8.76 | 6.78 |  |  |  |  |  |  |  | 
COc1ccc(-c2nn(-c3ccccc3)cc2C(=O)/C=C\Nc2ccc(Cl)cc2)cc1 | 20.9 | 3.89 | 8.86 | 4.76 | 2.97 |  |  |  |  |  |  |  | 
O=C(/C=C\Nc1ccc(F)cc1)c1cn(-c2ccccc2)nc1-c1ccc(F)cc1 | > 50 | 7.9 | 18.2 | 6.5 | 5.78 |  |  |  |  |  |  |  | 
O=C(/C=C\Nc1ccc(Cl)cc1)c1cn(-c2ccccc2)nc1-c1ccccc1 | 28.4 | 5.2 | 11.4 | 3.61 | 14.1 |  |  |  |  |  |  |  | 
COc1cc(-c2nn(-c3ccccc3)cc2C(=O)/C=C\Nc2ccc(C(F)(F)F)cc2)cc(OC)c1OC | > 50 | > 50 | > 50 | > 50 | > 50 |  |  |  |  |  |  |  | 
O=C(/C=C\Nc1ccc(O)cc1)c1cn(-c2ccccc2)nc1-c1ccc(F)cc1 | 16.3 | 2.6 | 4.7 | 1.9 | 1.5 | Active | Active | 41 | 2.1 | 10 | Active | Active | 30
O=C(/C=C\Nc1ccc(O)cc1)c1cn(-c2ccccc2)nc1-c1ccc(Cl)cc1 | 22.6 | 4.43 | 1.5 | 2.5 | 1.91 | Active | Active | 49.2 | 2.1 | 10 | Active | Active | 45.8
COc1cc(N/C=C\C(=O)c2cn(-c3ccccc3)nc2-c2cc(OC)c(OC)c(OC)c2)cc(OC)c1OC | 20.9 | 14.1 | 5.1 | 8.4 | 7.98 |  |  |  |  |  |  |  | 
COc1ccc(-c2nn(-c3ccccc3)cc2C(=O)/C=C\Nc2ccc(F)cc2)cc1 | 8.91 | 5.73 | 8.91 | 7.65 | 3.98 |  |  |  |  |  |  |  | 

SMILES | IC50 (HaCaT) [µM] | IC50 [1] [µM] | IC50 [2] [µM] | IC50 (HT-29) [µM] | IC50 (A549 [3]) [µM] | Activity (A549 [4]) | Activity (A549 [5]) | Activity (A549 [6]) [%] | fold change (FC) (A549 [7]) | selectivity ratio [8] | Activity (A549 [9]) | Activity (A549 [10]) | Activity (A549 [11]) [%]
O=C(/C=C\Nc1ccc(F)cc1)c1cn(-c2ccccc2)nc1-c1ccccc1 | 34.2 | 7.98 | 10.2 | 6.87 | 4.67 |  |  |  |  |  |  |  | 
COc1cc(N/C=C\C(=O)c2cn(-c3ccccc3)nc2-c2ccc(Cl)cc2)cc(OC)c1OC | 46.6 | 9.98 | 17.8 | 12.7 | 5.64 |  |  |  |  |  |  |  | 
COc1ccc(N/C=C\C(=O)c2cn(-c3ccccc3)nc2-c2ccc(F)cc2)cc1 | 19.6 | 4.6 | 2.5 | 3.2 | 8.9 |  |  |  |  |  |  |  | 
COc1ccc(-c2nn(-c3ccccc3)cc2C(=O)/C=C\Nc2cc(OC)c(OC)c(OC)c2)cc1 | > 50 | 18.9 | > 50 | 14.6 | 11.2 |  |  |  |  |  |  |  | 
O=C(/C=C\Nc1ccc(C(F)(F)F)cc1)c1cn(-c2ccccc2)nc1-c1ccc(Cl)cc1 | > 50 | > 50 | > 50 | > 50 | > 50 |  |  |  |  |  |  |  | 
O=C(/C=C\Nc1ccc(Cl)cc1)c1cn(-c2ccccc2)nc1-c1ccc(F)cc1 | 21.3 | 3.8 | 8.9 | 4.6 | 6.7 |  |  |  |  |  |  |  | 
COc1cc(N/C=C\C(=O)c2cn(-c3ccccc3)nc2-c2ccccc2)cc(OC)c1OC | 36.2 | 5.93 | 2.35 | 9.8 | 6.34 |  |  |  |  |  |  |  | 
COc1ccc(N/C=C\C(=O)c2cn(-c3ccccc3)nc2-c2ccc(Cl)cc2)cc1 | 30.8 | 10.7 | 6.89 | 8.93 | 6.46 |  |  |  |  |  |  |  | 
O=C(/C=C\Nc1ccc(O)cc1)c1cn(-c2ccccc2)nc1-c1ccccc1 | 44.6 | 3.6 | 4.29 | 5 | 3.21 |  |  |  |  |  |  |  | 
O=C(/C=C\Nc1ccc(F)cc1)c1cn(-c2ccccc2)nc1-c1ccc(Cl)cc1 | > 50 | > 50 | 17.9 | > 50 | > 50 |  |  |  |  |  |  |  | 
O=C(/C=C\Nc1ccc(C(F)(F)F)cc1)c1cn(-c2ccccc2)nc1-c1ccc(F)cc1 | > 50 | > 50 | > 50 | > 50 | > 50 |  |  |  |  |  |  |  | 
COc1cc(-c2nn(-c3ccccc3)cc2C(=O)/C=C\Nc2ccc(F)cc2)cc(OC)c1OC | 25.7 | 7.7 | 4.78 | 12.5 | 15.6 |  |  |  |  |  |  |  | 
O=c1[nH]cc(F)c(=O)[nH]1 [FLUOROURACIL] | 16.1 | 2.76 | 3.65 | 2.8 | 3.98 |  |  |  |  |  |  |  | 
COc1cc(N/C=C\C(=O)c2cn(-c3ccccc3)nc2-c2ccc(F)cc2)cc(OC)c1OC | 32.8 | 4.89 | 12.6 | 7.77 | 9.35 |  |  |  |  |  |  |  | 
O=C(/C=C\Nc1ccc(Cl)cc1)c1cn(-c2ccccc2)nc1-c1ccc(Cl)cc1 | 23.4 | 3.89 | 13.1 | 4.65 | 3.67 |  |  |  |  |  |  |  | 
